This note sets out measurements from ChEMBL document CHEMBL4257531, “The role of aryl-topology in balancing between selective and dual 5-HT7R/5-HT1A actions of 3,5-substituted hydantoins” (Medchemcomm, 2018).

For one data set, the target named is D(2) dopamine receptor (Homo sapiens, UniProt P14416). The experiment in a line: Displacement of [3H]-raclopride from human D2L receptor expressed in HEK293 cell membranes after 1 hr by microbeta counting method. Background: Displacement assays read how much labelled ligand stays bound in the presence of the test substance.
Sequence of D(2) dopamine receptor (P14416 whole entry): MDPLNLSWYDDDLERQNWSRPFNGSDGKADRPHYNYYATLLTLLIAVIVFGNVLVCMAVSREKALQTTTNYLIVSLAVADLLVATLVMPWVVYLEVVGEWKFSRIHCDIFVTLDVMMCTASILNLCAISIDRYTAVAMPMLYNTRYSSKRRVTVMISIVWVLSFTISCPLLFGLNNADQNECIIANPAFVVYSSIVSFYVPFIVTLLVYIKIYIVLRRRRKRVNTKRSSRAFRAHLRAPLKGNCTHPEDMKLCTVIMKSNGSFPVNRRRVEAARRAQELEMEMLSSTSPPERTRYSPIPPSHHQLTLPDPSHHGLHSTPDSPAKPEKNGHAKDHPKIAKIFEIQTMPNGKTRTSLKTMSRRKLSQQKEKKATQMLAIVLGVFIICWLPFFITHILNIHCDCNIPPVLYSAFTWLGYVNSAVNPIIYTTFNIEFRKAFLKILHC
The target in data set [1] is T1, 5-hydroxytryptamine receptor 1A (Homo sapiens, UniProt P08908).
T1 sequence (P08908 whole entry): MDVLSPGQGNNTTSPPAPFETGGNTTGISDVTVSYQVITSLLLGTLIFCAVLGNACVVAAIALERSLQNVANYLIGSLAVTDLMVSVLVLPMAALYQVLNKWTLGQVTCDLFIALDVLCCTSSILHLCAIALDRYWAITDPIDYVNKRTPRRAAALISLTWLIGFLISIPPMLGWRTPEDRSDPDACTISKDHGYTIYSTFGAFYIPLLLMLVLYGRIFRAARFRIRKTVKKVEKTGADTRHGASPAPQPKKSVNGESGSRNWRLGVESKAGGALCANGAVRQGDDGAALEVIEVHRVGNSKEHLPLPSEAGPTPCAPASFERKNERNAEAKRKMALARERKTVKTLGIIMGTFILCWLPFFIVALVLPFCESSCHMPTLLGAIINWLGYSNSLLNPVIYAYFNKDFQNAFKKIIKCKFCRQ
The experiment in a line: Displacement of [3H]-8-OH-DPAT from human 5-HT1A receptor expressed in HEK293 cell membranes after 1 hr by microbeta counting method.

Data set [2] has as its target 5-hydroxytryptamine receptor 7 (Homo sapiens, UniProt P34969). The experiment in a line: Displacement of [3H]-5-carboxamidotryptamine from human 5-HT7B receptor expressed in HEK293 cell membranes after 1 hr by microbeta counting method.
The nature of data set [3]: Drug metabolism in CD-1 mouse liver microsomes after 120 mins by UPLC-MS analysis. In kind it is ADME, microsome. The conditions noted are these: for metabolised at 2 h: CD-1, mouse, liver microsomes, read-out: Drug metabolism. The gist of the method:
(§1)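 Mouse liver microsomes with NADPH regeneration system; incubation followed by UPLC-MS with ion fragmentation. Percent substrate remaining read after 120 min; t1/2 and hepatic intrinsic clearance calculated.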
(Liver microsomes are a subcellular fraction often used to study metabolism.)

The nature of data set [4]: Metabolic stability in CD-1 mouse liver microsomes assessed as parent compound remaining after 120 mins by UPLC-MS analysis. The settings on record: 2 h. Format: ADME, microsome. The essentials:
as §1

Data set [5] can be described thus: Half life in CD-1 mouse liver microsomes by UPLC-MS analysis. The settings on record: for t1/2: mouse, microsomes. In kind it is ADME, microsome. The gist of the method: as §1
A short description of data set [6]: Intrinsic clearance in CD-1 mouse liver microsomes by UPLC-MS analysis. The conditions noted are these: read-out: CLH. Format: ADME, microsome. The gist of the method: as §1
The test system of data set [7] is HepG2. The experiment in a line: Cytotoxicity against human HepG2 cells assessed as reduction in cell viability at 100 uM after 72 hrs by MTS assay. In kind it is cell-based. The settings on record: hepg2, 72 h. The essentials: (§2)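 Viability by MTS, absorbance at 490 nm, after 72 h exposure at 0.1–100 μM; doxorubicin 1 μM as positive control. HepG2 only: CCCP 10 μM as additional control. Significance versus negative control by one-way ANOVA with Bonferroni test.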
(Tetrazolium assays rely on reduction of a dye to a coloured formazan, in cell work by metabolically active cells.)

Data set [8] deals with HEK293. The experiment in a line: Cytotoxicity against HEK293 cells assessed as reduction in cell viability at 100 uM after 72 hrs by MTS assay. In kind it is cell-based. The settings on record: human, hek293, 72 h. The gist of the method:
as §2

Data set [9] deals with HepG2. The experiment in a line: Cytotoxicity against human HepG2 cells assessed as reduction in cell viability at 0.1 to 10 uM after 72 hrs by MTS assay. In kind it is cell-based. The settings on record: hepg2, 72 h. The gist of the method: as §2
Data set [10] concerns HEK293. The experiment in a line: Cytotoxicity against HEK293 cells assessed as reduction in cell viability at 0.1 to 10 uM after 72 hrs by MTS assay. In kind it is cell-based. The conditions noted are these: human, hek293, 72 h. The essentials: as §2
In data set [11] the test system is HepG2. The experiment in a line: Cytotoxicity against human HepG2 cells assessed as reduction in cell viability at 1 uM after 72 hrs by MTS assay. In kind it is cell-based. The conditions noted are these: hepg2, 72 h. The gist of the method:
as §2

Data set [12] has as its system HEK293. The experiment in a line: Cytotoxicity against HEK293 cells assessed as reduction in cell viability at 1 uM after 72 hrs by MTS assay. Format: cell-based. The settings on record: human, hek293, 72 h. The essentials:
as §2

The species entered for another data set is Homo sapiens. The experiment in a line: Selectivity ratio of Ki for 5-HT1A receptor (unknown origin) to Ki for 5-HT7 receptor (unknown origin). The gist of the method: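 Competition binding on membranes of HEK-293 cells stably expressing human 5-HT1A or 5-HT7b receptors. 5-HT1A used 2.5 nM [3H]-8-OH-DPAT at room temperature; 5-HT7b used 0.8 nM [3H]-5-CT at 37 °C. Both ran 1 h, with 10 μM 5-HT for nonspecific binding. Seven concentrations (10–10–10–4 M) were tested in triplicate, with filtration read-out.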

Data set [13] concerns HepG2. The experiment in a line: Cytotoxicity against human HepG2 cells assessed as reduction in cell viability at 10 uM after 72 hrs by MTS assay. In kind it is cell-based. The conditions noted are these: hepg2, 72 h. The gist of the method:
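Cells exposed to test compound across 0.1–100 μM (four concentrations) for 72 h. Viability read by MTS assay, absorbance at 490 nm. Positive controls: doxorubicin 1 μM for both lines, plus CCCP 10 μM for HepG2 only. Significance versus negative control assessed by one-way ANOVA with Bonferroni's test.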

For data set [14], the system named is HEK293. The experiment in a line: Cytotoxicity against HEK293 cells assessed as reduction in cell viability after 72 hrs by MTS assay. The conditions noted are these: human, hek293, 72 h.

Sequence of 5-hydroxytryptamine receptor 7 (P34969 whole entry): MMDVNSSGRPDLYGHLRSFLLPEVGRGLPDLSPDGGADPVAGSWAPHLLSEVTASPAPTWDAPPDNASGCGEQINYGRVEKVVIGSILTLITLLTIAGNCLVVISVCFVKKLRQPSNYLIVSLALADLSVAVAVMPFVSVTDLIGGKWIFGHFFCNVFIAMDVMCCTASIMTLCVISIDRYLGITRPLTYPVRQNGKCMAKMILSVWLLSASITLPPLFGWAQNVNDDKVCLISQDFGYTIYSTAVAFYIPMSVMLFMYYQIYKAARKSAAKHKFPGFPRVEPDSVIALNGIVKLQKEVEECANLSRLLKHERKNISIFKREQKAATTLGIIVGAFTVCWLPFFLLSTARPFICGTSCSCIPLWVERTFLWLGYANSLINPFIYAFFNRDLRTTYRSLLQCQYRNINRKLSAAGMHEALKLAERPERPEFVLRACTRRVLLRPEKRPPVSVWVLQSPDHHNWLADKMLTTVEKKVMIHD

With `CC1(c2ccc(F)cc2)NC(=O)N(CC(O)CN2CCC(Oc3ccc(Cl)cc3)CC2)C1=O` (configuration not stated), the Ki (usually the dissociation constant of the complex between target and ligand, obtained from inhibition or displacement) on D(2) dopamine receptor was 4120 nM; in [1], 21500 nM; in data set [2], 172 nM.
Consider `CC1(C)NC(=O)N(CC(O)CN2CCN(c3ccccc3C#N)CC2)C1=O` (configuration not stated), for which the Ki on D(2) dopamine receptor was 3430 nM; in data set [1] it was 1160 nM; in data set [2], 209 nM.
With `CC1(c2ccc(F)cc2)NC(=O)N(CC(O)CN2CCN(c3cccc4ccccc34)CC2)C1=O` (configuration not stated), the Ki at D(2) dopamine receptor turned out to be 295 nM; in [1], 19 nM; in data set [2], 11 nM. Further, the metabolised at 2 h in data set [3] lay in the range of 65 to 70%. Further, in data set [4], the Stability is reported as 65%. In data set [5], this compound had a t1/2 of 0.75 h. The CLint scaled in [6] was 60.3 mL/min/kg. Further, the Activity entry in the data set with HepG2 [7] is given as “Toxic”; in the data set with HEK293 [8], “Toxic”; with HepG2 [9], “Non-Toxic”; with HEK293 [10], “Non-Toxic”.
On to `COc1ccccc1N1CCN(CC(O)CN2C(=O)NC(C)(c3cccc4ccccc34)C2=O)CC1` (configuration not stated), for which the values for the inhibition constant Ki (at D(2) dopamine receptor; in [1]; in data set [2]) were 256 nM, 326 nM and 5 nM, respectively. Moreover, in data set [3] (mouse, microsomes, 2 h), the Drug metabolism was 40%. The Stability in data set [4] worked out at 40%. For the same compound, the half-life (as a rule, the time needed for the level to fall by half in the phase considered) in data set [5] (CD-1, mouse, liver microsomes) was 1.57 h. The CLint scaled in data set [6] was found to be 29 mL/min/kg. The Activity result is “Toxic” in the data set with HepG2 [7], “Toxic” in the data set on HEK293 [8], “Non-Toxic” with HepG2 [9] and “Non-Toxic” in the data set with HEK293 [10].
Regarding `CC1(c2cccc3ccccc23)NC(=O)N(CC(O)CN2CCN(c3ccccc3C#N)CC2)C1=O` (configuration not stated), the Ki on D(2) dopamine receptor was 416 nM; in [1], 1230 nM; in data set [2], 19 nM.
Turning to `COc1ccccc1N1CCN(CC(O)CN2C(=O)NC(C)(c3ccc4ccccc4c3)C2=O)CC1` (configuration not stated), the results for the Ki (at D(2) dopamine receptor; in data set [1]; in data set [2]) were 153 nM, 128 nM and 3 nM, respectively. Moreover, the metabolised at 2 h in data set [3] fell in the range of 65 to 70%. In addition, the Stability in [4] came out at 70%. The same compound displayed a t1/2 in data set [5] of 1.04 h. In addition, in data set [6], the CLint scaled was 43.4 mL/min/kg. Further, the Activity entry in the data set with HepG2 [7] was “Toxic”; with HEK293 [8] it was “Toxic”; with HepG2 [9] it was “Non-Toxic”; in the data set on HEK293 [10], “Non-Toxic”.
As for `COc1cccc2c1C(=O)c1c(O)c3c(c(O)c1C2=O)C[C@@](O)(C(=O)CO)C[C@@H]3O[C@H]1C[C@H](N)[C@H](O)[C@H](C)O1` [DOXORUBICIN], the Activity result with HepG2 [11] and in the data set on HEK293 [12] was “Toxic” throughout.
As for `CC1(c2ccc(F)cc2)NC(=O)N(CC(O)CN2CCN(Cc3ccccc3)CC2)C1=O` (configuration not stated), the Ki at D(2) dopamine receptor worked out at 20000 nM; in data set [1], 378000 nM; in data set [2] it was 2080 nM.
On the same counts, the results for `CC1(c2ccc(F)cc2)NC(=O)N(CC(O)CN2CCN(Cc3cccc4ccccc34)CC2)C1=O` (configuration not stated) are 5230 nM, 5580 nM and 2170 nM.
The corresponding values for `CC1(C)NC(=O)N(CC(O)CN2CCN(C(c3ccccc3)c3ccccc3)CC2)C1=O` (configuration not stated) are 1150 nM, 15100 nM and 824 nM.
As for `CC1(c2ccc(F)cc2)NC(=O)N(CC(O)CN2CCN(C(c3ccccc3)c3ccccc3)CC2)C1=O` (configuration not stated), the Ratio Ki in the data set filed under Homo sapiens amounted to 71. Further, the Stability in data set [4] is recorded as 20%. This compound registered a t1/2 in data set [5] of 2.625 h. In data set [6], the CLint scaled turned out to be 17.2 mL/min/kg.
Consider `COc1ccccc1N1CCN(CC(O)CN2C(=O)NC(C)(C)C2=O)CC1` (configuration not stated), for which the Ki at D(2) dopamine receptor was 2130 nM; in data set [1], 489 nM; in data set [2], 125 nM.
Take `CC1(c2ccc3ccccc3c2)NC(=O)N(CC(O)CN2CCN(c3ccccc3C#N)CC2)C1=O` (configuration not stated): the Ki on D(2) dopamine receptor came out at 264 nM; in data set [1], 129 nM; in data set [2], 3 nM.
The corresponding values for `CC1(c2ccc(F)cc2)NC(=O)N(CC(O)CN2CCc3ccccc3C2)C1=O` (configuration not stated) are 5850 nM, 1550 nM and 888 nM.
On the same counts, the results for `CC1(c2cccc3ccccc23)NC(=O)N(CC(O)CN2CCN(C(c3ccccc3)c3ccccc3)CC2)C1=O` (configuration not stated) are 273 nM, 413000 nM and 224 nM.
The corresponding values for `CC1(c2ccc(F)cc2)NC(=O)N(CC(O)CN2CCC(Oc3ccccc3)CC2)C1=O` (configuration not stated) are 4350 nM, 5210 nM and 165 nM.
In the case of `N#CC(C#N)=NNc1cccc(Cl)c1` [CARBONYL CYANIDE M-CHLOROPHENYLHYDRAZONE], the Activity result in the data set on HepG2 [13] and in the data set on HEK293 [14] was “Toxic” each time.
With `CC1(c2ccc(F)cc2)NC(=O)N(CC(O)CN2CCN(C(=O)c3ccccc3)CC2)C1=O` (configuration not stated), the inhibition constant (Ki) on D(2) dopamine receptor stood at 10100 nM; in data set [1], 6220 nM; in [2], 3610 nM.
